Results reported in PubChem BioAssay AID588455 (Southern Research Specialized Biocontainment Screening …, 2011).

System: HEp-2 RSV Long CPE inhibition, luminescence viability
Experiment: antiviral activity against respiratory syncytial virus – cell-based, synthesized compounds, set 13, dose response (AID 588455)
Procedure, shortened: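 test system = HEp-2 human cells infected with RSV strain Long | doses = 8-point twofold series, 50 to 0.39 µM, 0.5% DMSO final | schedule = 6 d infection at 37 °C | measured by = luminescence-based measurement of viral cytopathic effect | read-out basis = percent CPE inhibition versus cell-only and virus-only wells, plus four-parameter IC50 | benchmarks = cells-only and virus-infected control wells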

SMILES | IC50 [nM]
COCCCNC(=O)c1ccc(Cn2c(=O)c3ccccc3n(Cc3ccc(Br)cc3)c2=O)cc1 | 480
COCCCNC(=O)c1ccc(Cn2c(=O)c3ccccc3n(Cc3ccc(Cl)cc3)c2=O)cc1 | 970
COCCCNC(=O)c1ccc(Cn2c(=O)c3ccccc3n(Cc3ccc([N+](=O)[O-])cc3)c2=O)cc1 | 480
